Measurements of several laboratories.
Compare with care: the assays were run in different laboratories.
Cell line: A-375
Effect on: cell growth or viability

| SMILES | test | setting | measurement | result |
| --- | --- | --- | --- | --- |
| O=C(O)/C=C/c1ccc(O)c(O)c1 | MTT | – | IC50 | 4800 nM |
| COc1cc(Nc2nccc(-c3cnn4nc(OC)ccc34)n2)cc(C(F)(F)F)c1 | ATP luminescence | – | IC50 | 97 nM |
| O=C(O)c1cc(O)c(O)c(O)c1 | MTT | – | IC50 | 18700 nM |
| COc1cc(C(=O)c2csc(-c3ccccc3)n2)cc(OC)c1OC | SRB | 96 h | IC50 | 28 nM |
| CN(C)CCOc1ccc(-c2nc(-c3ccncc3)c(-c3ccc4c(c3)CC/C4=N\O)[nH]2)cc1 | – | – | EC50 | 30 nM |
| CC(C)C[C@H](NC(=O)[C@H](Cc1ccccc1)NC(=O)c1cnccn1)B(O)O | ATP luminescence | – | IC50 | 11 nM |
| CNc1nc2ccccc2n2c(-c3cccc(OC)c3)cnc12 | neutral red | 96 h | IC50 | 230 nM |
| Cn1nccc1Nc1nccc(-c2ccn([C@H](CO)c3ccc(Cl)c(F)c3)c(=O)c2)n1 | resazurin | 96 h | IC50 | 130 nM |
| CNC(=O)c1cc(Oc2ccc(NC(=O)Nc3ccc(Cl)c(C(F)(F)F)c3)cc2)ccn1 | – | – | EC50 | 4000 nM |
| Cn1nccc1Nc1nccc(-c2cc3c(s2)C(C)(C)N(CCN2CCOCC2)C3=O)n1 | resazurin | 96 h | IC50 | 350 nM |
| CC(=O)c1ccc(N=Nc2c(C(=O)O)cc(O)c(O)c2O)cc1 | MTT | – | IC50 | 12900 nM |
